Results pooled from the literature.
Protocols differ between the studies behind these lines.
Target: PAS domain-containing serine/threonine-protein kinase (PASK, Homo sapiens, UniProt Q96RG2)

Structure (SMILES)	assay	conditions	endpoint	result
O=C1Nc2ccc(Cl)cc2C1=Cc1cc(Cl)c(O)c(Cl)c1	cell-free assay	0.5 µM	remaining signal	70%
CCN(CC)CCNC(=O)c1c(C)[nH]c(/C=C2\C(=O)Nc3ccc(F)cc32)c1C	enzyme activity, inhibitor	0.3 µM	inhibition	-5%
N#CCCc1ccc2c(c1)-c1[nH]c3ccc([N+](=O)[O-])cc3c1CC(=O)N2	cell-free assay	0.5 µM	remaining signal	96.9%
COc1cc(Cl)c(C(=O)N[C@@H](CN[C@H]2CC[C@@H](N)CC2)Cc2ccc(C#N)cc2)cc1-c1ccc(CN[C@H](C)c2ccc(C)cc2)o1	enzyme activity, inhibitor	1 µM	remaining activity	72%
COc1cc2ncnc(Nc3ccc(Oc4ccccc4)cc3C)c2cc1OC	enzyme activity, inhibitor	1 µM	inhibition	-2%
Cc1ccc(Nc2nccc(N(C)c3ccc4c(C)n(C)nc4c3)n2)cc1S(N)(=O)=O	enzyme activity, inhibitor	10 µM	inhibition	1%
Cc1cc(NC(=O)c2cccc3cc(-c4cccc5[nH]nc(N)c45)ccc23)ccc1F	enzyme activity, inhibitor	0.1 µM	activity vs control	89%
CC(C)(C)c1nc(-c2cccc(NS(=O)(=O)c3c(F)cccc3F)c2F)c(-c2ccnc(N)n2)s1	enzyme activity, inhibitor, radiometric	1 µM	remaining activity	98%
CCCS(=O)(=O)Nc1ccc(F)c(C(=O)c2c[nH]c3ncc(-c4ccc(Cl)cc4)cc23)c1F	enzyme activity, inhibitor	1 µM	inhibition	< 10%
CNC(=O)c1cc(Oc2ccc(NC(=O)Nc3ccc(Cl)c(C(F)(F)F)c3)cc2)ccn1	enzyme activity, inhibitor	0.3 µM	inhibition	-6%
Cc1ccc(NC(=O)c2ccc(C)c(C(F)(F)F)c2)cc1C#Cc1nn(C2CCC(O)CC2)c2ncnc(N)c12 (centres unmarked)	cell-free assay	10 µM	remaining signal	113%
CC(C)(O)[C@H]1CC[C@H](Nc2ccc3ncc(-c4cccc(C(F)(F)F)c4)n3n2)CC1	enzyme activity, inhibitor	1 µM	remaining activity	92.3%
Cc1ncc([N+](=O)[O-])n1C(=NO)c1ccccc1C(F)(F)F	enzyme activity, inhibitor	10 µM	inhibition	11.2%
Cc1sc(C(=O)NC2COC2)cc1-n1cc(NC(=O)Nc2c(F)cccc2Cl)cn1	enzyme activity, inhibitor	10 µM	remaining activity	96.1%
